Test results as given in ChEMBL document CHEMBL1149395, “Beta-substituted cyclohexanecarboxamide: a nonpeptidic framework for the design of potent inhibitors of cathepsin K” (J Med Chem, 2006).

Tests used:
[1] = molecular target: T1, Cathepsin K (Oryctolagus cuniculus, UniProt P43236); test: Inhibitory activity against rabbit Cathepsin K
T1 sequence (P43236 whole entry): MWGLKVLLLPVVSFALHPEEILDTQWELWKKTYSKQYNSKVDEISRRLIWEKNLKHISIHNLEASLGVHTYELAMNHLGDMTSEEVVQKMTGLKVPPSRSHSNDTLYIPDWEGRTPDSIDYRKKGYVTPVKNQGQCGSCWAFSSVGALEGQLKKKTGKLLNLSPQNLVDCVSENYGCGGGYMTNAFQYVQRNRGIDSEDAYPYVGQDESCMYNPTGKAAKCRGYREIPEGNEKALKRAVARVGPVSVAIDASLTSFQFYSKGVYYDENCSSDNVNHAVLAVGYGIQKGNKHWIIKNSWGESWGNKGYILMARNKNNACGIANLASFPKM

[2] = Plasma clearance in dog at 5 mL/kg, po; assay type: ADME, organism-based, Canis lupus familiaris
Procedure, shortened: (§1)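 Single compounds given orally as suspensions in 1% methocel to animals fasted overnight, dosed in the morning. Oral dosing volumes were 10 mL/kg for rats, 5 mL/kg for dogs and 1 mL/kg for monkeys. Intravenous comparison dosing went via the jugular vein in PEG-200/H₂O (3:2) at 1 mL/kg. Plasma was sampled at regular intervals, precipitated with 1.5 volumes of acetonitrile, centrifuged and analysed by LC-MS.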

[3] = Half life in squirrel monkey at 1 mL/kg, po; assay type: ADME, organism-based, Saimiri sciureus; conditions: in vivo; procedure, shortened: as §1
[4] = species on record: Oryctolagus cuniculus; test: Effect on degradation of collagen in bovine bone by rabbit osteoclast; assay type: functional
[5] = Plasma clearance in squirrel monkey at 1 mL/kg, po; assay type: ADME, organism-based, Saimiri sciureus; procedure, shortened: as §1
[6] = Half life in dog at 5 mL/kg, po; assay type: ADME, organism-based, Canis lupus familiaris; conditions: in vivo; procedure, shortened: as §1
[7] = molecular target: Cathepsin K (Homo sapiens, UniProt P43235); test: Inhibitory activity against humanized rabbit Cathepsin K
[8] = molecular target: Cathepsin (L and K) (Homo sapiens) (UniProt P43235+P07711); test: Selectivity for Cathepsin L over Cathepsin K; assay type: protein assay
[9] = molecular target: Cathepsin (B and K) (Homo sapiens) (UniProt P43235+P07858); test: Selectivity for Cathepsin B over Cathepsin K; assay type: protein assay
[10] = molecular target: Cathepsin (S and K) (Homo sapiens) (UniProt P25774+P43235); test: Selectivity for Cathepsin S over Cathepsin K; assay type: protein assay
[11] = Half life in rat at 10 mL/kg, po; assay type: ADME, organism-based; conditions: Sprague-Dawley, in vivo; procedure, shortened: as §1
[12] = Plasma clearance in rat at 10 mL/kg, po; assay type: ADME, organism-based; conditions: Sprague-Dawley; procedure, shortened: as §1
[13] = Oral bioavailability in squirrel monkey at 1 mL/kg, po; assay type: ADME, organism-based, Saimiri sciureus; conditions: in vivo; procedure, shortened: as §1
[14] = Oral bioavailability in rats at 10 mL/kg, po; assay type: ADME, organism-based; conditions: Sprague-Dawley, rat, in vivo; procedure, shortened: as §1
[15] = Oral bioavailability in dogs at 5 mL/kg, po; assay type: ADME, organism-based, Canis lupus familiaris; conditions: dog, in vivo; procedure, shortened: as §1
[16] = molecular target: T2, Cathepsin K (Homo sapiens, UniProt P43235); test: Inhibitory activity against human Cathepsin K
T2 sequence (P43235 whole entry): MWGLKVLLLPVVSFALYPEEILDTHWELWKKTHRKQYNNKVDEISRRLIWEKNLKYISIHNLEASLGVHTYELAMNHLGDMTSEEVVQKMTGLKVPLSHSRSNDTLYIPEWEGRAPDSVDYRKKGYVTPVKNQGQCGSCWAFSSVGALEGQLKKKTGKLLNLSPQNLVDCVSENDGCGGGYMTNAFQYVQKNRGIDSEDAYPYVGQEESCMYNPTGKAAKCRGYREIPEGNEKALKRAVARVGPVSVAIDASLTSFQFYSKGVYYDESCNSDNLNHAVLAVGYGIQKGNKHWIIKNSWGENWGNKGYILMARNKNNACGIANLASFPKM

[17] = Half life in rat at 1 mL/kg, iv; conditions: Sprague-Dawley, in vivo
[18] = Plasma clearance in rat at 1 mL/kg, iv; conditions: Sprague-Dawley

Row | IC50 [7] | Selectivity ratio [8] | Selectivity ratio [9] | Selectivity ratio [10] | SMILES | also measured
1 | 0.28 nM | 780 | > 36000 | 940 | CSc1ccc(-c2ccccc2[C@@H]2CCC(F)(F)C[C@H]2C(=O)NCC#N)cc1 | IC50 [1]: 0.32 nM; CL/F [2]: 3.6 mL/min/kg; half-life [3]: 8.8 h; IC50 [4]: 16 nM; CL/F [5]: 17 mL/min/kg; half-life [6]: 15 h; half-life [11]: 3.5 h; CL/F [12]: 8.7 mL/min/kg; bioavailability [13]: 78%; bioavailability [14]: 39%; bioavailability [15]: 55%
2 | 30 nM | 120 | 145 | 35 | N#CCNC(=O)[C@@H]1CCCC[C@H]1CSc1ccc(F)cc1 (mixture of isomers) | 
3 | 100 nM | 350 | > 990 | 120 | N#CCNC(=O)[C@@H]1CCCC[C@H]1CSc1ccc(N)cc1 (mixture of isomers) | 
4 | 172 nM | 150 | 31 | 28 | N#CCNC(=O)[C@@H]1CCCC[C@H]1CSc1ccccc1 (racemic) | IC50 [16]: 140 nM
5 | 30 nM | 120 | > 3400 | 330 | N#CCNC(=O)[C@@H]1CCCC[C@H]1CSc1ccc(Cl)cc1 (racemic) | 
6 | 280 nM |  |  |  | N#CCNC(=O)[C@@H]1CCCC[C@H]1CSc1cc(Cl)cc(Cl)c1 (racemic) | 
7 | 490 nM |  |  |  | N#CCNC(=O)[C@@H]1CCCC[C@H]1CSc1nccs1 (racemic) | 
8 | 350 nM |  |  |  | N#CCNC(=O)[C@@H]1CCCC[C@H]1CSc1cccc(F)c1 (racemic) | 
9 |  | 1600 | > 2400 | 1500 | CSc1ccc(-c2ccccc2C2CCC(F)CC2C(=O)NCC#N)cc1 (racemic; form 1) [listing 2 of 2 here] | 
10 | 3.7 nM |  |  |  | CSc1ccc(-c2ccccc2C2CCC(F)CC2C(=O)NCC#N)cc1 (racemic; form 2) [listing 1 of 2 here] | IC50 [1]: 12 nM
11 |  | 2000 | > 2700 | 180 | CSc1ccc(-c2ccccc2C2CCC(F)CC2C(=O)NCC#N)cc1 (racemic; form 2) [listing 2 of 2 here] | 
12 | 950 nM |  |  |  | N#CCNC(=O)[C@@H]1CCCC[C@H]1CSc1nnc(-c2ccncc2)o1 (relative stereo) | 

More lines, now with the values behind:

Row | SMILES | IC50 [7] | Selectivity ratio [8] | Selectivity ratio [9] | Selectivity ratio [10] | also measured
13 | N#CCNC(=O)C1=CCCCC1 |  |  |  |  | IC50 [16]: 3400 nM
14 | CSc1ccc(-c2ccccc2[C@H]2CCC(F)(F)C[C@@H]2C(=O)NCC#N)cc1 | 7.1 nM |  |  |  | IC50 [1]: 9.2 nM
15 | N#CCNC(=O)[C@@H]1CCCC[C@H]1CSc1cccc(O)c1 | 330 nM |  |  |  | 
16 | N#CCNC(=O)C1(NC(=O)c2ccccc2)CCCCC1 |  |  |  |  | IC50 [16]: 78 nM
17 | CSc1ccc(S(=O)(=O)C[C@@H]2CCCC[C@H]2C(=O)NCC#N)cc1 (mixture of isomers) | 5 nM | 740 | 2000 | 1800 | half-life [17]: 0.0833 h; clearance [18]: 38 mL/min/kg
18 | N#CCNC(=O)[C@@H]1CCCC[C@H]1CSc1ccc(Cl)cc1Cl (mixture of isomers) | 110 nM |  |  |  | 
19 | N#CCNC(=O)[C@@H]1CCCC[C@H]1CSc1cccc(Cl)c1 (mixture of isomers) | 200 nM |  |  |  | 
20 | N#CCNC(=O)[C@@H]1CCCC[C@H]1CSc1cccc(Br)c1 (mixture of isomers) | 150 nM |  |  |  | 
21 | N#CCNC(=O)[C@@H]1CCCC[C@H]1CS(=O)(=O)c1ccc(OC(F)(F)F)cc1 (racemic) |  |  |  |  | half-life [17]: 0.333 h; clearance [18]: 42 mL/min/kg
22 | N#CCNC(=O)[C@@H]1CCCC[C@H]1SCc1ccccc1 (racemic) |  |  |  |  | IC50 [16]: 52 nM
23 | COc1cccc(SC[C@@H]2CCCC[C@H]2C(=O)NCC#N)c1 (racemic) | 370 nM |  |  |  | 
24 | N#CCNC(=O)[C@@H]1CCCC[C@H]1CSc1cccc(N)c1 (racemic) | 700 nM |  |  |  | 
25 | CSc1ccc(-c2ccccc2[C@@H]2CCCC[C@H]2C(=O)NCC#N)cc1 (racemic) | 2.6 nM | 2800 | > 3800 | > 3800 | half-life [17]: 0.733 h; clearance [18]: 35 mL/min/kg
26 | N#CCNC(=O)[C@@H]1CCCC[C@H]1c1ccccc1-c1ccc(F)cc1 (racemic) |  |  |  |  | half-life [17]: 0.75 h; clearance [18]: 50 mL/min/kg
27 | COc1ccc(SC[C@@H]2CCCC[C@H]2C(=O)NCC#N)cc1 (racemic) | 28 nM | 810 | > 3500 | 960 | 
28 | CSc1ccc(-c2ccccc2C2CCC(F)(F)CC2C(=O)NCC#N)cc1 (racemic) | 0.46 nM | 880 | > 120000 | 1100 | IC50 [1]: 0.5 nM; half-life [11]: 3.5 h; CL/F [12]: 15 mL/min/kg; bioavailability [14]: 53%

Row | SMILES | IC50 [7] | Selectivity ratio [8] | Selectivity ratio [9] | Selectivity ratio [10] | also measured
29 | N#CCNC(=O)[C@@H]1CCCC[C@H]1CSc1ccc(Br)cc1 (racemic) | 33 nM | 71 | > 3100 | > 3100 | 
30 | CSc1ccc(SC[C@@H]2CCCC[C@H]2C(=O)NCC#N)cc1 (racemic) | 4.2 nM | 2200 | > 24000 | 3200 | 
31 | N#CCNC(=O)[C@@H]1CCCC[C@H]1CSc1cc(Cl)c(Cl)cc1Cl (racemic) | 460 nM |  |  |  | 
32 | N#CCNC(=O)[C@@H]1CCCC[C@H]1CSc1nc2ccccc2s1 (racemic) | 200 nM |  |  |  | 
33 | N#CCNC(=O)[C@@H]1CCCC[C@H]1CSc1nc2ccccc2o1 (racemic) | 480 nM |  |  |  | 
34 | Cc1ccc(SC[C@@H]2CCCC[C@H]2C(=O)NCC#N)cc1 (racemic) | 100 nM | 110 | 380 | 180 | 
35 | N#CCNC(=O)[C@@H]1CCCC[C@H]1CSc1ccc(O)cc1 (racemic) | 21 nM | 1700 | 880 | 110 | 
36 | N#CCNC(=O)[C@@H]1CCCC[C@H]1CSc1ncccn1 (racemic) | 990 nM |  |  |  | 
37 | N#CCNC(=O)C1CC(F)(F)CCC1c1ccccc1-c1ccc(F)cc1 (racemic) | 36 nM |  |  |  | IC50 [1]: 9.2 nM; half-life [11]: 4.5 h; CL/F [12]: 37 mL/min/kg; bioavailability [14]: 26%
38 | N#CCNC(=O)[C@@H]1CCCC[C@@H]1SCc1ccccc1 (racemic) |  |  |  |  | IC50 [16]: 280 nM
39 | N#CCNC(=O)[C@@H]1CCCC[C@H]1CSc1cc(Cl)ccc1Cl (racemic) | 150 nM |  |  |  | 
40 | CSc1ccc(-c2ccccc2C2CCC(Cl)(Cl)CC2C(=O)NCC#N)cc1 (racemic) | 0.58 nM | 450 | > 17000 | 52 | IC50 [1]: 0.59 nM; half-life [11]: 3.1 h; CL/F [12]: 51 mL/min/kg; bioavailability [14]: 75%
41 | CSc1ccc(-c2ccccc2C2CCC(F)CC2C(=O)NCC#N)cc1 (racemic; form 1) [listing 1 of 2 here] | 4.2 nM |  |  |  | IC50 [1]: 3.7 nM; half-life [3]: 0.8 h; CL/F [5]: 21 mL/min/kg; half-life [11]: 1.5 h; CL/F [12]: 25 mL/min/kg; bioavailability [13]: 28%; bioavailability [14]: 88%
42 | N#CCNC(=O)[C@@H]1CCCC[C@H]1CSc1ncc[nH]1 (relative stereo) | 410 nM |  |  |  | 
43 | N#CCNC(=O)[C@@H]1CCCC[C@H]1CSc1ccc(I)cc1 (relative stereo) | 17 nM | 52 | > 5800 | > 5800 | 
